Key:
Format in all cases: functional
DU-145 = assay: Antiproliferative activity against human DU145 cells by sulforhodamine B assay
Summary of the method: (§1)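 Cells in RPMI 1640 (25 mM HEPES, 2 mM L-glutamine, 10% heat-inactivated FBS, antibiotics) at 37 °C, 5% CO2. Seeded at 3–5 × 10³/well with graded concentrations, paclitaxel as assay control, for 72 h. TCA-fixed, stained with 0.04% SRB, dye dissolved in 10 mM Tris, A515 read. GI50 is the concentration halving absorbance versus untreated cells; three or more experiments.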

[1] = Selectivity ratio of GI50 for human KB cells to GI50 for multidrug-resistant P-gp expressing human KBVIN cells
Summary of the method: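 Ratio of GI50 in parental KB to GI50 in P-gp-overexpressing KB-VIN. […] KB-VIN cells were grown 7–10 days without vincristine before the assay.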

[2] = Antiproliferative activity against multidrug-resistant P-gp expressing human KBVIN cells by sulforhodamine B assay
Summary of the method: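 Vincristine-resistant KB subline kept in 100 nM vincristine, then grown 7–10 days without it before testing. RPMI 1640 with 10% FBS, 37 °C, 5% CO2. 3–5 × 10³ cells/well exposed 72 h to a concentration series, paclitaxel as assay control. SRB staining after TCA fixation, A515 read. GI50 is the 50% absorbance reduction versus untreated cells; three or more experiments.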

A549 = assay: Antiproliferative activity against human A549 cells by sulforhodamine B assay; summary of the method: as §1
KB = assay: Antiproliferative activity against human KB cells by sulforhodamine B assay; summary of the method: as §1

| SMILES | GI50 (DU-145) [µM] | RatioGI50 [1] | GI50 [2] [µM] | GI50 (A549) [µM] | GI50 (KB) [µM] |
| --- | --- | --- | --- | --- | --- |
| C=C1[C@H]2C[C@@H]3C4N5C[C@]6(C)CCC[C@@]47[C@@H]6[C@@H]5C[C@]3([C@@H]1O)[C@H]7[C@H]2OC(=O)c1ccccc1 | > 20 | >20 | > 20 | > 20 | > 20 |
| CCN1C[C@]2(C)CC[C@H](OC)[C@@]34[C@@H]5C[C@H]6[C@H](O)[C@@H]5[C@@]5(C[C@@H]6OC)OCO[C@@]5(C(=O)[C@H]23)[C@@H]14 [YUNNADELPHININE] | > 20 | >20 | > 20 | > 20 | > 20 |
| C=C1[C@H]2C[C@@H]3C4N5C[C@]6(C)CCC[C@@]47[C@@H]6[C@@H]5C[C@]3([C@@H]1O)[C@H]7[C@H]2OC(=O)c1ccc(OC(F)(F)F)cc1 | 10 | 10 | 10 | 10 | 10 |
| COC[C@]12CN(C)C3[C@@H]4[C@H](OC)[C@H]1[C@@]3([C@@H](OC)C[C@H]2OC(C)=O)[C@@H]1C[C@@]2(O)[C@H](OC(=O)c3ccccc3)[C@@H]1[C@]4(OC(C)=O)[C@@H](O)[C@@H]2OC | > 20 | >20 | > 20 | > 20 | > 20 |
| C=C1[C@H]2C[C@@H]3C4N5C[C@]6(C)CCC[C@@]47[C@@H]6[C@@H]5C[C@]3([C@@H]1OC(=O)c1ccc([N+](=O)[O-])cc1)[C@H]7[C@H]2O | > 20 | >20 | > 20 | > 20 | > 20 |
| C=C1[C@H]2C[C@H]3C4N(Cc5ccccc5)C[C@]5(C)CCC[C@]46[C@H]([C@H]2O)C3(CC(=O)[C@H]56)[C@@H]1O (some centres not stated) | > 20 | >20 | > 20 | > 20 | > 20 |
| C=C1[C@H]2C[C@@H]3C4N5C[C@]6(C)CCC[C@@]47[C@@H]6[C@@]5(OC(=O)c4ccc(OC)c(OC)c4)C[C@]3([C@@H]1O)[C@H]7[C@H]2OC(=O)c1ccc(OC)c(OC)c1 | 10 | 10 | 10 | 10 | 10 |
| C=C1[C@H]2C[C@@H]3C4N5C[C@]6(C)CCC[C@@]47[C@@H]6[C@@]5(O)C[C@]3([C@@H]1O)[C@H]7[C@H]2OC(=O)c1cccnc1 | > 20 | >20 | > 20 | > 20 | > 20 |
| CCN1C(=O)[C@]2(C)CC[C@H](OC)[C@@]34[C@@H]5C[C@H]6[C@H](OC)[C@@H]5[C@@]5(C[C@@H]6OC)OCO[C@@]5([C@@H](O)[C@@H]32)[C@@H]14 | > 20 | >20 | > 20 | > 20 | > 20 |
| CO[C@H]1[C@@H]2C[C@@H]3[C@H]1[C@](O)(C[C@@H]2OC)[C@@]1(O)C2N=C[C@]4(COC(=O)c5ccccc5N)CC[C@H](OC)[C@@]23[C@@H]4[C@@H]1OC | > 20 | >20 | > 20 | > 20 | > 20 |
| CCN1C[C@]2(COC)[C@H](O)C[C@H](OC(C)=O)[C@]34C1[C@@](O)([C@@H](OC)[C@H]23)[C@@]1(O)C[C@H](OC)[C@H]2C[C@@H]4[C@@H]1[C@H]2OC(C)=O | > 20 | >20 | > 20 | > 20 | > 20 |
| C=C1[C@H]2C[C@@H]3C4N5C[C@]6(C)CCC[C@@]47[C@@H]6[C@@]5(OC(=O)c4ccc(OC)cc4)C[C@]3([C@@H]1O)[C@H]7[C@H]2OC(=O)c1ccc(OC)cc1 | > 20 | >20 | > 20 | > 20 | > 20 |
| C=C1[C@H]2C[C@@H]3C4N5C[C@]6(C)CCC[C@@]47[C@@H]6[C@@]5(O)C[C@]3([C@@H]1OC(=O)c1cccnc1)[C@H]7[C@H]2O | > 20 | >20 | > 20 | > 20 | > 20 |
| C=C1[C@H]2C[C@@H]3C4N5C[C@]6(C)CCC[C@@]47[C@@H]6[C@@]5(O)C[C@]3([C@@H]1OC(C)=O)[C@H]7[C@H]2O | > 20 |  | > 20 | > 20 | > 20 |
| COC[C@]12CN(C)C3[C@@H]4[C@H](OC)[C@H]1[C@@]3([C@@H](OC)C[C@H]2O)[C@@H]1C[C@@]2(O)[C@H](OC(=O)c3ccccc3)[C@@H]1[C@]4(OC(C)=O)[C@@H](O)[C@@H]2OC | > 20 | >20 | > 20 | > 20 | > 20 |
| CCN1C[C@@]2(COC)[C@H]3[C@@H](OC)C=C4[C@H]5[C@@H](OC(=O)c6ccc(OC)cc6)[C@](O)(C[C@H]5[C@@]35C1O[C@@H]2C[C@@H]5OC)[C@@H](OC)[C@@H]4O | > 20 | >20 | > 20 | > 20 | > 20 |
| C=C1[C@H]2C[C@@H]3C4N5C[C@]6(C)CCC[C@@]47[C@@H]6[C@@]5(OC(=O)c4ccc([N+](=O)[O-])cc4)C[C@]3([C@@H]1O)[C@H]7[C@H]2O | > 20 | >20 | > 20 | > 20 | > 20 |
| C=C1[C@H]2C[C@H]3C4N5C[C@]6(C)CCC[C@]47[C@H]([C@H]2OC(=O)c2ccccc2)C3(C[C@]5(OC(=O)c2ccccc2)[C@H]67)[C@@H]1O | 10 | 10 | 10 | 10 | 10 |
| C=C1[C@H]2C[C@@]3([C@@H]1OC(C)=O)[C@@H](C[C@@H]2OC(=O)c1ccccc1)[C@@]12C4[C@@H]3C[C@@H]1[C@@](C)(CC[C@@H]2O)CN4CC | > 20 | >20 | > 20 | > 20 | > 20 |
| C=C1[C@H]2C[C@@]3([C@@H]1OC(=O)c1ccccc1)[C@@H](C[C@@H]2OC(=O)c1ccccc1)[C@@]12C4[C@@H]3C[C@@H]1[C@@](C)(CC[C@@H]2OC(=O)c1ccccc1)CN4CC | > 20 | >20 | > 20 | > 20 | > 20 |
| CCN1C[C@]2(COC)CC[C@H](OC)[C@]34C1[C@@](O)([C@@H](OC)[C@H]23)[C@@]1(O)C[C@H](OC)[C@H]2C[C@@H]4[C@@H]1[C@H]2OC(C)=O | > 20 | >20 | > 20 | > 20 | > 20 |
| C=C1[C@@H](O)[C@]23C[C@@H]1[C@@H](OC(=O)c1ccc(OC)cc1)C[C@H]2[C@@]12C4C3C[C@@H]1[C@@](C)(CC[C@H]2O)CN4CC | > 20 | >20 | > 20 | > 20 | > 20 |
| CCN1C[C@]2(COC)CC[C@H](OC(=O)c3ccc(C(F)(F)F)cc3)[C@]34C1[C@@](O)([C@@H](OC)[C@H]23)[C@@]1(O)C[C@H](OC)[C@H]2C[C@@H]4[C@@H]1[C@H]2O | > 20 | >20 | > 20 | > 20 | > 20 |
| CC(=O)O[C@H]1C(=O)[C@@]2(C)[C@H]([C@H](OC(=O)c3ccccc3)[C@]3(O)C[C@H](OC(=O)[C@H](O)[C@@H](NC(=O)c4ccccc4)c4ccccc4)C(C)=C1C3(C)C)[C@]1(OC(C)=O)CO[C@@H]1C[C@@H]2O [PACLITAXEL] | 0.0057 | 0.0067 | 0.95 | 0.0071 | 0.0064 |
| C=C1[C@H]2C[C@@H]3C4N5C[C@]6(C)CCC[C@@]47[C@@H]6[C@@]5(O)C[C@]3([C@@H]1OC(=O)c1ccccc1)[C@H]7[C@H]2OC(=O)c1ccccc1 | 7.6 | 0.82 | 6.3 | 8.8 | 5.2 |
| C=C1[C@H]2C[C@@H]3C4N5C[C@]6(C)CCC[C@@]47[C@@H]6[C@@]5(O)C[C@]3([C@@H]1OC(=O)c1ccc(OC)c(OC)c1)[C@H]7[C@H]2O | > 20 | >20 | > 20 | > 20 | > 20 |
| CCN1C[C@]2(COC)[C@H](O)C[C@H](O)[C@]34C1[C@@](O)([C@@H](OC)[C@H]23)[C@@]1(O)C[C@H](OC)[C@H]2C[C@@H]4[C@@H]1[C@H]2OC(=O)c1ccccc1 | > 20 | >20 | > 20 | > 20 | > 20 |
| C=C1[C@H]2C[C@@H]3C4N(C(C)=O)C[C@]5(C)CCC[C@@]46[C@@H]5C(=O)C[C@]3([C@@H]1OC(C)=O)[C@H]6[C@H]2OC(C)=O (some centres not stated) | > 20 |  | > 20 | > 20 | > 20 |
| C=C1[C@H]2C[C@@H]3C4N5C[C@]6(C)CCC[C@@]47[C@@H]6[C@@]5(O)C[C@]3([C@@H]1OC(C)=O)[C@H]7[C@H]2OC(C)=O | > 20 |  | > 20 | > 20 | > 20 |
